The values that follow come from PMC11310375 (EJNMMI Radiopharmacy and Chemistry, 2024).

Square brackets hold non-standard residues; d marks the D form. Peptide text beside a SMILES is read from it. * marks the point of attachment. AspCH2OCO(5-Me-thien-2-yl) = Cc1ccc(C(=O)OCC(=O)[C@H](CC(=O)O)N*)s1; Phe(F5) = N[C@@H](Cc1c(F)c(F)c(F)c(F)c1F)C(=O)O; X5 = Cc1cccc(C)c1C(=O)OCC(=O)[C@@H](CC(=O)O)N*; X4 = Cc1ccc(C(=O)OCC(=O)[C@@H](CC(=O)O)N*)s1; X2 = O=C(CCOCCOCCOCCOCCn1cc(CCCF)nn1)*; d(β3hL) = CC(C)C[C@@H](N)CC(=O)O; 3Pal = N[C@@H](Cc1cccnc1)C(=O)O; d3Pal = N[C@H](Cc1cccnc1)C(=O)O; X3 = O=C(CCCc1cn(CCF)nn1)*; X1 = O=C(Cn1cc(CCCF)nn1)*; Ahx = NCCCCCC(=O)O

Experiment in all cases: Biochemical inhibition assay, kinact/Ki with AMAC substrate
For experiment [1], the target named is T1, caspase-3 (Homo sapiens, UniProt P42574).
T1 sequence (P42574 29-175 limits assumed): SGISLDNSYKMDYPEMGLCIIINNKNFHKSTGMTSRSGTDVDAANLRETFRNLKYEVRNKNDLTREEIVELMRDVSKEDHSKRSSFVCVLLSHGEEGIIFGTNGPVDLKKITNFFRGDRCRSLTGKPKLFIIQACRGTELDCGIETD
T1 sequence (P42574 176-277 limits assumed): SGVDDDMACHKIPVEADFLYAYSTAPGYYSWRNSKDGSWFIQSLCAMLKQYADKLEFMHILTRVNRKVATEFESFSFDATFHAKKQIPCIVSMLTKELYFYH
To be noted: for kinact/KI: read-out: kinact/Ki C3. Summed up: (§1)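 Continuous fluorogenic inactivation assay with Ac-DEVD-AMAC at 100 μM final. Final enzyme concentrations were 1 nM caspase-3 and 5 nM caspase-7. Enzyme was added to substrate plus inhibitor, and fluorescence (ex 320/em 460) was read immediately. Progress curves were fit to F = -[v₀(1-exp(-kobst))/kobs-Fmax] to give kinact and Ki.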

Experiment [2] has as its target T2, caspase-7 (Homo sapiens, UniProt P55210).
T2 sequence (P55210 24-198 limits assumed): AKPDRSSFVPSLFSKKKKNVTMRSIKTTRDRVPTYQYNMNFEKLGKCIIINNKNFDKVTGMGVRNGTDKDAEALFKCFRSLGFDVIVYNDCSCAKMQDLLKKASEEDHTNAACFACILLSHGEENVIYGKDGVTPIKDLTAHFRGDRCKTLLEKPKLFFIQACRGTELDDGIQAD
T2 sequence (P55210 207-303 limits assumed): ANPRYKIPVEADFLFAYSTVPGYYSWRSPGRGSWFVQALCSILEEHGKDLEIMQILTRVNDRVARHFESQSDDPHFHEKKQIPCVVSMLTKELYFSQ
As to conditions: read-out: kinact/Ki C7. The gist of the method:
as §1

The target in experiment [3] is T3, caspase-6 (Homo sapiens, UniProt P55212).
T3 sequence (P55212 24-179 limits assumed): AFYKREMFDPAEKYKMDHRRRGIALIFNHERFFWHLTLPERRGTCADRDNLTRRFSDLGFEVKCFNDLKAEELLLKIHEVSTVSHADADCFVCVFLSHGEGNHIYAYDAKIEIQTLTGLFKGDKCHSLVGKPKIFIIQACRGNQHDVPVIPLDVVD
T3 sequence (P55212 194-293 limits assumed): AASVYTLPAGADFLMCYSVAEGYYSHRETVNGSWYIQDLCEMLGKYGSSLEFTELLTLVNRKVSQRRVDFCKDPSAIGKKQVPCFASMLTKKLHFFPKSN
As to conditions: read-out: kinact/Ki C6. Summed up: (§2)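 Caspase-8 (25 nM), caspase-9 (100 nM) and caspase-10 (20 nM) used Ac-IETD-AMAC; caspase-9 and caspase-10 buffers also had 0.7 M sodium citrate. Caspase-6 (25 nM) used Ac-VEID-AMAC. Fluorescence (ex 320/em 460) was read immediately, and progress curves were fit for kinact and Ki.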

The target of experiment [4] is T4, caspase-10 (Homo sapiens, UniProt Q92851).
T4 sequence (Q92851 220-415 limits assumed): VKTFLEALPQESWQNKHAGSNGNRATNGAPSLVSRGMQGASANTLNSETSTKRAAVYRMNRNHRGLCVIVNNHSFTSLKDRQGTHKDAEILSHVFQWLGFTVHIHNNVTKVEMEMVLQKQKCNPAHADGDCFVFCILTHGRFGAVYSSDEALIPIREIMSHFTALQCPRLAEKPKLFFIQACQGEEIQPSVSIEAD
T4 sequence (Q92851 416-521 limits assumed): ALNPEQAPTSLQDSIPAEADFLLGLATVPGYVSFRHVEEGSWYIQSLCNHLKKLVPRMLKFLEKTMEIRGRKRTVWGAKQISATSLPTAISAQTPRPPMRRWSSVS
To be noted: read-out: kinact/Ki C10. Summed up: as §2

Experiment [5] addresses caspase-8 (Homo sapiens, UniProt Q14790). As to conditions: read-out: kinact/Ki C8. The gist of the method: as §2
Experiment [6] has as its target T5, caspase-9 (Homo sapiens, UniProt P55211).
T5 sequence (P55211 1-315 limits assumed): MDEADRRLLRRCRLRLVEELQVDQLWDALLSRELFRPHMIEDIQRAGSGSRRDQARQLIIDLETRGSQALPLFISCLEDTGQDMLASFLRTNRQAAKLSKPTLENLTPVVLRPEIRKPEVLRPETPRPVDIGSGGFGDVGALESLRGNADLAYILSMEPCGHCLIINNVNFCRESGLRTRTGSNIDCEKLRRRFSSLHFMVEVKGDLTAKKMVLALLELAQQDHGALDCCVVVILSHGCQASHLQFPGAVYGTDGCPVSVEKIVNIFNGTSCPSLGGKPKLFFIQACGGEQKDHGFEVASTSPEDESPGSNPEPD
T5 sequence (P55211 331-416 limits assumed): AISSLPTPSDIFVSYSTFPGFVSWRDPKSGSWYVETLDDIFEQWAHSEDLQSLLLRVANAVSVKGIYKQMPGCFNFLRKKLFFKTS
As to conditions: read-out: kinact/Ki C9. The gist of the method:
as §2

caspase-8, sequence (Q14790 217-374 limits assumed): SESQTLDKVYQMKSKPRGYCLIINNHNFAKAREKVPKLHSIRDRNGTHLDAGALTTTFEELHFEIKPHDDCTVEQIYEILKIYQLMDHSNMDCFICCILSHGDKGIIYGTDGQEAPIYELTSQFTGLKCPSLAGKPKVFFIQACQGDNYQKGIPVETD
caspase-8, sequence (Q14790 385-479 limits assumed): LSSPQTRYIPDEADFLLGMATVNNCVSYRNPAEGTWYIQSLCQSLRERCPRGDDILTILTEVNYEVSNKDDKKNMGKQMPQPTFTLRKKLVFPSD

Regarding `Cc1ccc(C(=O)OCC(=O)[C@@H](CC(=O)O)NC(=O)[C@@H](Cc2ccccc2)NC(=O)C[C@@H](CC(C)C)NC(=O)[C@@H](CC(=O)O)NC(=O)[C@@H](Cc2cccnc2)NC(=O)CCCCCNC(=O)CCCCCNC(=O)CCCc2cn(CCF)nn2)s1` [Inhibitor 1, (3R,6R,10R,13R,16R)-6-benzyl-13-(carboxymethyl)-35-(1-(2-fluoroethyl)-1H-1,2,3-triazol-4-yl)-10-isobutyl-3-(2-((5-methylthiophene-2-carbonyl)oxy)acetyl)-5,8,12,15,18,25,32-heptaoxo-16-(pyridin-3-ylmethyl)-4,7,11,14,17,24,31-heptaazapentatriacontanoic acid] ({X3-Ahx-Ahx}-[d3Pal][dD][d(β3hL)][dF]-X4), the kinact/KI in experiment [1] came to 73500 M⁻¹ s⁻¹; in experiment [2] it was 200 M⁻¹ s⁻¹; in experiment [3], 200 M⁻¹ s⁻¹.

Take `Cc1cccc(C)c1C(=O)OCC(=O)[C@@H](CC(=O)O)NC(=O)[C@@H](Cc1ccccc1)NC(=O)C[C@@H](CC(C)C)NC(=O)[C@@H](CC(=O)O)NC(=O)[C@@H](Cc1cccnc1)NC(=O)CCCCCNC(=O)CCCCCNC(=O)CCCc1cn(CCF)nn1` [Inhibitor 3, (3R,6R,10R,13R,16R)-6-benzyl-13-(carboxymethyl)-3-(2-((2,6-dimethylbenzoyl)oxy)acetyl)-35-(1-(2-fluoroethyl)-1H-1,2,3-triazol-4-yl)-10-isobutyl-5,8,12,15,18,25,32-heptaoxo-16-(pyridin-3-ylmethyl)-4,7,11,14,17,24,31-heptaazapentatriacontanoic acid] ({X3-Ahx-Ahx}-[d3Pal][dD][d(β3hL)][dF]-X5): the kinact/KI was determined as 206000 M⁻¹ s⁻¹ in experiment [1], 1000 M⁻¹ s⁻¹ in experiment [2] and 5400 M⁻¹ s⁻¹ in experiment [3].

Consider `Cc1ccc(C(=O)OCC(=O)[C@H](CC(=O)O)NC(=O)[C@H](Cc2ccccc2)NC(=O)[C@H](Cc2c(F)c(F)c(F)c(F)c2F)NC(=O)[C@H](CC(=O)O)NC(=O)[C@H](Cc2cccnc2)NC(=O)CNC(=O)[C@H](CCC(=O)O)NC(=O)CNC(=O)Cn2cc(CCCF)nn2)s1` [Inhibitor 4, (3S,6S,9S,12S,15S,21S)-6-benzyl-12-(carboxymethyl)-21-(2-(2-(4-(3-fluoropropyl)-1H-1,2,3-triazol-1-yl)acetamido)acetamido)-3-(2-((5-methylthiophene-2-carbonyl)oxy)acetyl)-5,8,11,14,17,20-hexaoxo-9-((perfluorophenyl)methyl)-15-(pyridin-3-ylmethyl)-4,7,10,13,16,19-hexaazatetracosanedioic acid] (X1-GEG[3Pal]D[Phe(F5)]F-{AspCH2OCO(5-Me-thien-2-yl)}), for which the kinact/KI in experiment [1] amounted to 863000 M⁻¹ s⁻¹; in experiment [2], 71400 M⁻¹ s⁻¹; in experiment [4] it was 700 M⁻¹ s⁻¹; in experiment [5], 7200 M⁻¹ s⁻¹; in experiment [3] it was 200 M⁻¹ s⁻¹; in experiment [6] it was 800 M⁻¹ s⁻¹.

For `Cc1ccc(C(=O)OCC(=O)[C@H](CC(=O)O)NC(=O)[C@H](Cc2ccccc2)NC(=O)[C@H](Cc2c(F)c(F)c(F)c(F)c2F)NC(=O)[C@H](CC(=O)O)NC(=O)[C@H](Cc2cccnc2)NC(=O)CCOCCOCCOCCOCCn2cc(CCCF)nn2)s1` [Inhibitor 5, (17S,20S,23S,26S,29S)-26-benzyl-20-(carboxymethyl)-1-(4-(3-fluoropropyl)-1H-1,2,3-triazol-1-yl)-29-(2-((5-methylthiophene-2-carbonyl)oxy)acetyl)-15,18,21,24,27-pentaoxo-23-((perfluorophenyl)methyl)-17-(pyridin-3-ylmethyl)-3,6,9,12-tetraoxa-16,19,22,25,28-pentaazahentriacontan-31-oic acid] (X2-[3Pal]D[Phe(F5)]F-{AspCH2OCO(5-Me-thien-2-yl)}), the kinact/KI in experiment [1] turned out to be 1.25e+06 M⁻¹ s⁻¹; in experiment [2], 106000 M⁻¹ s⁻¹; in experiment [4], 600 M⁻¹ s⁻¹; in experiment [5] it was 13500 M⁻¹ s⁻¹; in experiment [3], 300 M⁻¹ s⁻¹; in experiment [6], 1000 M⁻¹ s⁻¹.

Turning to `Cc1ccc(C(=O)OCC(=O)[C@H](CC(=O)O)NC(=O)[C@H](Cc2ccccc2)NC(=O)[C@H](Cc2c(F)c(F)c(F)c(F)c2F)NC(=O)[C@H](CC(=O)O)NC(=O)[C@H](Cc2cccnc2)NC(=O)CCCCCNC(=O)Cn2cc(CCCF)nn2)s1` [Inhibitor 6, (11S,14S,17S,20S,23S)-20-benzyl-14-(carboxymethyl)-1-(4-(3-fluoropropyl)-1H-1,2,3-triazol-1-yl)-23-(2-((5-methylthiophene-2-carbonyl)oxy)acetyl)-2,9,12,15,18,21-hexaoxo-17-((perfluorophenyl)methyl)-11-(pyridin-3-ylmethyl)-3,10,13,16,19,22-hexaazapentacosan-25-oic acid] ({X1-Ahx}-[3Pal]D[Phe(F5)]F-{AspCH2OCO(5-Me-thien-2-yl)}), the kinact/KI in experiment [1] stood at 851000 M⁻¹ s⁻¹; in experiment [2], 108000 M⁻¹ s⁻¹; in experiment [4], 900 M⁻¹ s⁻¹; in experiment [5] it was 7700 M⁻¹ s⁻¹; in experiment [3], 200 M⁻¹ s⁻¹; in experiment [6], 900 M⁻¹ s⁻¹.

With `Cc1ccc(C(=O)OCC(=O)[C@H](CC(=O)O)NC(=O)[C@H](Cc2ccccc2)NC(=O)[C@H](Cc2c(F)c(F)c(F)c(F)c2F)NC(=O)[C@H](CC(=O)O)NC(=O)[C@H](Cc2cccnc2)NC(=O)CNC(=O)CNC(=O)CNC(=O)Cn2cc(CCCF)nn2)s1` [Inhibitor 7, (13S,16S,19S,22S,25S)-22-benzyl-16-(carboxymethyl)-1-(4-(3-fluoropropyl)-1H-1,2,3-triazol-1-yl)-25-(2-((5-methylthiophene-2-carbonyl)oxy)acetyl)-2,5,8,11,14,17,20,23-octaoxo-19-((perfluorophenyl)methyl)-13-(pyridin-3-ylmethyl)-3,6,9,12,15,18,21,24-octaazaheptacosan-27-oic acid] (X1-GGG[3Pal]D[Phe(F5)]F-{AspCH2OCO(5-Me-thien-2-yl)}), the “inactivation rate on caspase-3 as compared to caspase-7” value in experiment [1] (ratio of kinact/Ki) is recorded as 14 times. The kinact/KI in experiment [1] amounted to 1.62e+06 M⁻¹ s⁻¹; in experiment [2] it was 117000 M⁻¹ s⁻¹; in experiment [4], 1000 M⁻¹ s⁻¹; in experiment [5], 15200 M⁻¹ s⁻¹; in experiment [3], 300 M⁻¹ s⁻¹; in experiment [6], 700 M⁻¹ s⁻¹.

As to `Cc1ccc(C(=O)OCC(=O)[C@H](CC(=O)O)NC(=O)[C@H](Cc2ccccc2)NC(=O)[C@H](Cc2c(F)c(F)c(F)c(F)c2F)NC(=O)[C@H](CC(=O)O)NC(=O)[C@H](Cc2cccnc2)NC(=O)Cn2cc(CCCF)nn2)s1` [Inhibitor 8, (4S,7S,10S,13S,16S)-13-benzyl-7-(carboxymethyl)-1-(4-(3-fluoropropyl)-1H-1,2,3-triazol-1-yl)-16-(2-((5-methylthiophene-2-carbonyl)oxy)acetyl)-2,5,8,11,14-pentaoxo-10-((perfluorophenyl)methyl)-4-(pyridin-3-ylmethyl)-3,6,9,12,15-pentaazaoctadecan-18-oic acid] (X1-[3Pal]D[Phe(F5)]F-{AspCH2OCO(5-Me-thien-2-yl)}), the kinact/KI in experiment [1] amounted to 549000 M⁻¹ s⁻¹; in experiment [2], 61000 M⁻¹ s⁻¹; in experiment [4], 700 M⁻¹ s⁻¹; in experiment [5], 5600 M⁻¹ s⁻¹; in experiment [6], 400 M⁻¹ s⁻¹.
